In ChEMBL document CHEMBL3232759, “Hepatoprotective effects of triterpenoids from Ganoderma cochlear” (J Nat Prod, 2014):

Tests used:
HepG2 [1] = assay: Hepatoprotective activity against H2O2-induced human HepG2 cells assessed as reduction in AST level at 29.95 uM after 24 hrs (reference value: 32.36 +/- 0.79 U/L); format: functional
In short: (§1)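 HepG2 cells in log phase seeded at 1 × 10^4 cells/well and held 24 h at 37 °C. Exposed to 3.2 mM H2O2 for 2 h at 37 °C, then to test compound in medium with DMSO for 24 h. ALT or AST read directly in the supernatant. Controls: DMSO-only cells and H2O2-only model. Test concentrations kept within each compound's MTT-determined maximum nontoxic level. Mean ± SD, n = 3; paired-sample test.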

HepG2 [2] = assay: Hepatoprotective activity against H2O2-induced human HepG2 cells assessed as reduction in AST level at 59.90 uM after 24 hrs (reference value: 32.36 +/- 0.79 U/L); format: functional; in short: as §1
[3] = Cytotoxicity against human HepG2 cells after 96 hrs by MTT assay; format: cell-based; settings: read-out: MTD
In short: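 HepG2 cells seeded at 1 × 10^4 cells/well in MEM + 10% FBS, 24 h at 37 °C. Compounds diluted from DMSO stocks into MEM with 2% FBS (6.25, 12.5, 25, 50, 100, 200, 400 μM), DMSO kept below 1% (v/v). Added to monolayer; MTT read at OD570 after 96 h. % inhibition vs DMSO control; maximum nontoxic concentration determined.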

HepG2 [4] = assay: Hepatoprotective activity against H2O2-induced human HepG2 cells assessed as reduction in ALT level at 59.90 uM after 24 hrs (reference value: 23.22 +/- 1.22 U/L); format: functional; in short: as §1
HepG2 [5] = assay: Hepatoprotective activity against H2O2-induced human HepG2 cells assessed as reduction in AST level at 14.98 uM after 24 hrs (reference value: 32.36 +/- 0.79 U/L); format: functional; in short: as §1
HepG2 [6] = assay: Hepatoprotective activity against H2O2-induced human HepG2 cells assessed as reduction in ALT level at 14.98 uM after 24 hrs (reference value: 23.22 +/- 1.22 U/L); format: functional; in short: as §1
HepG2 [7] = assay: Hepatoprotective activity against H2O2-induced human HepG2 cells assessed as reduction in ALT level at 29.95 uM after 24 hrs (reference value: 23.22 +/- 1.22 U/L); format: functional; in short: as §1
HepG2 [8] = assay: Hepatoprotective activity against H2O2-induced human HepG2 cells assessed as reduction in AST level at 3.88 uM after 24 hrs (reference value: 32.36 +/- 0.79 U/L); format: functional; in short: as §1
HepG2 [9] = assay: Hepatoprotective activity against H2O2-induced human HepG2 cells assessed as reduction in ALT level at 3.88 uM after 24 hrs (reference value: 23.22 +/- 1.22 U/L); format: functional; in short: as §1
HepG2 [10] = assay: Hepatoprotective activity against H2O2-induced human HepG2 cells assessed as reduction in AST level at 7.75 uM after 24 hrs (reference value: 32.36 +/- 0.79 U/L); format: functional; in short: as §1
HepG2 [11] = assay: Hepatoprotective activity against H2O2-induced human HepG2 cells assessed as reduction in ALT level at 15.5 uM after 24 hrs (reference value: 23.22 +/- 1.22 U/L); format: functional; in short: as §1
HepG2 [12] = assay: Hepatoprotective activity against H2O2-induced human HepG2 cells assessed as reduction in AST level at 15.5 uM after 24 hrs (reference value: 32.36 +/- 0.79 U/L); format: functional; in short: as §1
HepG2 [13] = assay: Hepatoprotective activity against H2O2-induced human HepG2 cells assessed as reduction in ALT level at 7.75 uM after 24 hrs (reference value: 23.22 +/- 1.22 U/L); format: functional; in short: as §1
HepG2 [14] = assay: Hepatoprotective activity against H2O2-induced human HepG2 cells assessed as reduction in AST level at 32.85 uM after 24 hrs (reference value: 32.36 +/- 0.79 U/L); format: functional; in short: as §1
HepG2 [15] = assay: Hepatoprotective activity against H2O2-induced human HepG2 cells assessed as reduction in AST level at 16.43 uM after 24 hrs (reference value: 32.36 +/- 0.79 U/L); format: functional; in short: as §1
HepG2 [16] = assay: Hepatoprotective activity against H2O2-induced human HepG2 cells assessed as reduction in ALT level at 32.85 uM after 24 hrs (reference value: 23.22 +/- 1.22 U/L); format: functional; in short: as §1
HepG2 [17] = assay: Hepatoprotective activity against H2O2-induced human HepG2 cells assessed as reduction in AST level at 65.70 uM after 24 hrs (reference value: 32.36 +/- 0.79 U/L); format: functional; in short: as §1
HepG2 [18] = assay: Hepatoprotective activity against H2O2-induced human HepG2 cells assessed as reduction in ALT level at 65.70 uM after 24 hrs (reference value: 23.22 +/- 1.22 U/L); format: functional; in short: as §1
HepG2 [19] = assay: Hepatoprotective activity against H2O2-induced human HepG2 cells assessed as reduction in ALT level at 16.43 uM after 24 hrs (reference value: 23.22 +/- 1.22 U/L); format: functional; in short: as §1
HepG2 [20] = assay: Hepatoprotective activity against H2O2-induced human HepG2 cells assessed as reduction in AST level at 9.20 uM after 24 hrs (reference value: 32.36 +/- 0.79 U/L); format: functional; in short: as §1
HepG2 [21] = assay: Hepatoprotective activity against H2O2-induced human HepG2 cells assessed as reduction in ALT level at 9.20 uM after 24 hrs (reference value: 23.22 +/- 1.22 U/L); format: functional; in short: as §1
HepG2 [22] = assay: Hepatoprotective activity against H2O2-induced human HepG2 cells assessed as reduction in ALT level at 18.40 uM after 24 hrs (reference value: 23.22 +/- 1.22 U/L); format: functional; in short: as §1
HepG2 [23] = assay: Hepatoprotective activity against H2O2-induced human HepG2 cells assessed as reduction in AST level at 18.40 uM after 24 hrs (reference value: 32.36 +/- 0.79 U/L); format: functional; in short: as §1
HepG2 [24] = assay: Hepatoprotective activity against H2O2-induced human HepG2 cells assessed as reduction in ALT level at 4.60 uM after 24 hrs (reference value: 23.22 +/- 1.22 U/L); format: functional; in short: as §1
HepG2 [25] = assay: Hepatoprotective activity against H2O2-induced human HepG2 cells assessed as reduction in AST level at 4.60 uM after 24 hrs (reference value: 32.36 +/- 0.79 U/L); format: functional; in short: as §1

`C=C(C)[C@@H]1C[C@H](O)C2=C(C(=O)C[C@]3(C)[C@@H]([C@H](C)CCC(=O)OC)CC[C@@]23C)[C@@]1(C)CCC(=O)OC` gave an Activity (HepG2 [1]) of 26.77 U/L, an Activity (HepG2 [2]) of 22.11 U/L and an MNTC at 96 h [3] of 59.9 µM. It also gave an Activity (HepG2 [4]) of 17.81 U/L, an Activity (HepG2 [5]) of 28.28 U/L and an Activity (HepG2 [6]) of 19.32 U/L. It also gave an Activity (HepG2 [7]) of 18.51 U/L.

`CC(C)=CC[C@H](O)[C@@H](C)[C@H]1CC[C@@]2(C)C3=CC[C@H]4C(C)(C)[C@@H](O)CC[C@]4(C)C3=CC[C@]12C` showed an MNTC at 96 h [3] of 150 µM.

Compound `C=C(C)[C@@H]1C[C@H](O)C2=C(C(=O)C[C@]3(C)[C@@H]([C@H](C)CCC(=O)O)CC[C@@]23C)[C@@]1(C)CCC(=O)OC` has an MNTC at 96 h [3] of 18.4 µM, an Activity (HepG2 [8]) of 28.23 U/L and an Activity (HepG2 [9]) of 21.01 U/L. The Activity (HepG2 [10]) was 26.54 U/L, the Activity (HepG2 [11]) was 19.73 U/L and the Activity (HepG2 [12]) was 26.19 U/L. The Activity (HepG2 [13]) was 19.32 U/L.

For `C[C@H]1C(=O)CC[C@@H]2[C@]1(C)CC[C@H]1[C@@]2(C)CC[C@@]2(C)[C@@H]3CC(C)(C)CC[C@]3(C)CC[C@]12C` [FRIEDELINE], the Activity (HepG2 [14]) was 25.43 U/L, the MNTC at 96 h [3] was 15 µM and the Activity (HepG2 [15]) was 29.45 U/L. For the same compound, the Activity (HepG2 [16]) was 18.27 U/L, the Activity (HepG2 [17]) was 19.09 U/L and the Activity (HepG2 [18]) was 16.06 U/L. The Activity (HepG2 [19]) was 18.92 U/L.

In the case of `C=C(C)[C@@H]1C[C@H](O)C2=C(C(=O)C[C@]3(C)[C@@H]([C@H](C)CCC(=O)OC)CC[C@@]23C)[C@@]1(C)CCC(=O)O`, the MNTC at 96 h [3] is reported as 15.5 µM.

Work on `C=C(C)[C@@H]1C[C@@H]2O[C@@]1(CCC(=O)O)CC1=C2[C@]2(C)CC[C@H]([C@H](C)CCC(=O)OC)[C@@]2(C)CC1=O` yielded an MNTC at 96 h [3] of 74.6 µM.

In the case of `C=C(C)[C@@H]1C[C@H](O)C2=C(C(=O)C[C@]3(C)[C@@H]([C@H](C)CCC(=O)O)CC[C@@]23C)[C@@]1(C)CCC(=O)O`, the MNTC at 96 h [3] is reported as 65.7 µM, the Activity (HepG2 [20]) is reported as 23.8 U/L and the Activity (HepG2 [21]) is reported as 20.2 U/L. The Activity (HepG2 [22]) was 20.84 U/L, the Activity (HepG2 [23]) was 20.66 U/L and the Activity (HepG2 [24]) was 19.61 U/L. It also gave an Activity (HepG2 [25]) of 30.38 U/L.
